Source: PubChem
Xi reactivation – X-chromosome reactivation activator; AID 743238; hit rate 0.055% among 360,000; XiGFP mouse fibroblasts, % GFP-positive cells imaging, 3 d; cells co-treated with 5-aza-dC sensitizer; scaled so ellipticine positive control = 100%; activation, % at 7.58 µM;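 active = mean normalized replicate activation at least 10% and every replicate at or above 10%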;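 also: 0% = median of on-plate neutral control wells and 100% = ellipticine 6 µM median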
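System: SV40-immortalized XiGFP fibroblast cells, line 68-5-11 / Incubation: 3-day compound exposure, then 15 min fixation at room temperature / Compound: single concentration per compound, delivered by pin transfer / Buffer or medium: DMEM plus 5-aza-dC sensitizer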
Myeloid diff MLP – myeloid differentiation induction | ER-HoxA9 myeloid progenitors, lysozyme-GFP differentiation, flow cytometry | calls only at 10 µM | hit rate 1% among 360,000 | AID 624256;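 active = normalized GFP-positive differentiation at or above the plate's own cutoff, the solvent-only control mean plus 3 SD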;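 also: cells exposed to compound for four days before flow analysis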
ABCB6 inh MLPCN – human ABCB6 transporter inhibition; fluorescence ratio to DMSO, % at 10 µM; hit rate 0.19% among 360,000; Q9NP58; K562-ABCB6 porphyrin accumulation, flow cytometry, 1 h; stronger effect = lower value;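 active = fluorescence ratio to DMSO below 75%, the collection mean minus 3 SD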;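 also: signal is porphyrin accumulated inside mitochondria; 100% equals median channel fluorescence of DMSO control wells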
Target sequence (Q9NP58 whole entry, looked up): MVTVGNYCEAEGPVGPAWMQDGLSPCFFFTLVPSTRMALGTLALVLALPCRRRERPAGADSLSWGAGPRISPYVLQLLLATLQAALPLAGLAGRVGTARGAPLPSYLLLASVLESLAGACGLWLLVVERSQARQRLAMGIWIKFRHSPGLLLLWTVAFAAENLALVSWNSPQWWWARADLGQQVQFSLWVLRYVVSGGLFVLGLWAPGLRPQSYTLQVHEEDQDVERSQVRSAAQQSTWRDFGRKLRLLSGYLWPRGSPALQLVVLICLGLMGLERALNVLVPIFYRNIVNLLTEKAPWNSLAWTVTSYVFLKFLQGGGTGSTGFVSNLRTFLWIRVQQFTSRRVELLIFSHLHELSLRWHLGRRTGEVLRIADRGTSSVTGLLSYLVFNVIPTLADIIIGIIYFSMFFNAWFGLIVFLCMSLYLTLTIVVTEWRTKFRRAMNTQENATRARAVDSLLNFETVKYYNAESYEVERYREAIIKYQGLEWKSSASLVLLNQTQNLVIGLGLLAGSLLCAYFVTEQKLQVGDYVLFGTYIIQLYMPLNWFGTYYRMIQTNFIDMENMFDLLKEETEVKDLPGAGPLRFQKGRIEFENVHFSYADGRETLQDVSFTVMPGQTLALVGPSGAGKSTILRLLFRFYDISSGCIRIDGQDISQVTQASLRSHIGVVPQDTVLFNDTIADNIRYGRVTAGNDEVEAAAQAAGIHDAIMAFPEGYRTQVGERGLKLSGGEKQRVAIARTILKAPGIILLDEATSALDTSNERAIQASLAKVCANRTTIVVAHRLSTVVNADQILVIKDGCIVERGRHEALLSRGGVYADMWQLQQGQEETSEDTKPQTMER
The depositor's hits bear a star; i = inactive; . = no result shown; + = active, no number. The full list was thinned out, with hits kept by preference.

SMILES	Xi reactivation	Myeloid diff MLP	ABCB6 inh MLPCN
CCC(=O)Nc1ccc2c(c1)C(=O)N(C)[C@H]1CC[C@H](CC(=O)N[C@@H](C)c3ccccc3)O[C@@H]1CO2	0	.	.
C[C@@H]1CN([C@@H](C)CO)C(=O)c2cc(NS(C)(=O)=O)ccc2O[C@@H](C)CCCCO[C@H]1CN(C)C(=O)CCC(F)(F)F	-1	.	.
C[C@@H]1CN([C@H](C)CO)S(=O)(=O)c2ccc(-c3cccc(C(=O)N(C)C)c3)cc2O[C@H]1CN(C)C(=O)Cc1ccccn1	7	.	.
O=C(C[C@H]1CC[C@H]2[C@@H](COC[C@@H](O)CN2C(=O)Nc2cc(Cl)cc(Cl)c2)O1)N1CCCCC1	0	.	.
COc1cc(NC(=O)Nn2cnnc2)cc(OC)c1OC	0	+	97
Cc1ccc(NC2=CC(=O)CC(C)(C)C2)c(N)c1	.	+	116
O=C(C[C@H]1CC[C@@H](NC(=O)C2CC2)[C@@H](CO)O1)Nc1nccs1	0	.	.
C#CCOCCOCCOCCNc1nc(N2CCOCC2)nc(N2CCN(C(=O)CCCCCCCCCCNC(=O)[C@@H](CCSC)n3cc(CCO)nn3)CC2)n1	0	i	88
N#Cc1ccc(-c2ccccc2)nc1SCC(=O)c1cccc(Cl)c1	.	+	115
CCC(=O)N1CCC2(CC1)CN(C(=O)c1ccccn1)[C@@H](CO)c1c2c2ccc(OC)cc2n1C	0	.	.
COC(=O)C[C@@H]1CC[C@@H]2[C@H](COc3ccc(NC(=O)Nc4cccc(C)c4)cc3C(=O)N2C)O1	0	.	.
O=C(Nc1ccc(O)c(-c2nc3ccccc3o2)c1)C1(c2ccccc2)CCCC1	.	+	91
C[C@H](CO)N1C[C@H](C)[C@@H](CN(C)S(=O)(=O)c2cn(C)cn2)Oc2cc(C3=CCCC3)ccc2S1(=O)=O	0	.	.
CNC[C@H]1Oc2ccc(NS(=O)(=O)c3cccs3)cc2CC(=O)N([C@@H](C)CO)C[C@@H]1C	-1	.	.
O=C(C1CCCC1)N1CC(=O)N2[C@@H](CO)[C@@H](c3ccc(Br)cc3)[C@@H]2C1	0	.	.
Cc1ccc(-n2nc3ccc(N)cc3n2)cc1Cl	0	i	103
COc1cc(/C=C/C(=O)O)cc(OC)c1O	0	+	107
O=C(CCS(=O)(=O)c1ccccc1)Nc1ccc(N2CCN(Cc3ccccc3)CC2)cc1	1	+	79
COc1cccc(Nc2nc(-c3sc(NC(=O)c4ccccc4)nc3C)cs2)c1	0	+	108
O=C(C[C@H]1CC[C@@H](NC(=O)c2ccncc2)[C@H](CO)O1)NCc1ccncn1	0	.	.
C[C@@H]1CC=CC[C@H](c2ccc3c(c2)OCO3)NC(=O)[C@@H](Cc2ccccc2)N(C)C(=O)c2ccccc2O1 (mixture of isomers)	0	.	.
CCOC(=O)c1cc2c(ccn2C)n1CC(=O)N(Cc1ccccc1)c1ccccc1	1	+	99
C[C@H]1CN([C@@H](C)CO)S(=O)(=O)c2ccc(-c3cccc(F)c3)cc2O[C@H]1CN(C)CC1CC1	-1	.	.
O=c1[nH]c2ccccc2nc1-c1nnnn1C1CCCC1	0	i	96
CCCN1C[C@H](C)[C@H](OC)CN(C)C(=O)c2cc(NC(=O)c3cccc(OC)c3)ccc2OC[C@@H]1C	0	.	.
SMILES	Xi reactivation	Myeloid diff MLP	ABCB6 inh MLPCN
COc1ccccc1[C@H]1C(c2ccccc2)=NN(c2ccccc2)[C@@H]1CO	.	i	99
C#CCOCCOCCOCCNc1nc(N2CCN(C(=O)CCCCCCCCCCNC(=O)[C@H](CCCCN)n3cc(C[C@@H](C)CC)nn3)CC2)nc(N2CCN(C(=O)CCCCCCCCCCNC(=O)[C@H](CCCCN)n3cc(C[C@@H](C)CC)nn3)CC2)n1	.	+	96
Cc1nc2ccc(NS(=O)(=O)c3ccc4c(c3)OCCO4)cc2s1	.	+	95
COc1ccc(NC(=O)CSc2nnc(-c3ccccn3)n2N)cc1	.	i	98
CCS(=O)(=O)Nc1ccc2c(c1)C(=O)N(C)[C@@H]1CC[C@H](CC(=O)N3CCOCC3)O[C@@H]1CO2	0	.	.
C/C=C/c1ccc2c(c1)O[C@@H](CN(C)C(=O)Cc1ccncc1)[C@H](C)CN([C@H](C)CO)S2(=O)=O	-1	.	.
O=C(CN1CCCCC1)c1c[nH]c2ccccc12	0	i	95
O=[N+]([O-])c1ccc(N/N=C/c2sc(N3CCOCC3)nc2-c2ccccc2)c(S(=O)(=O)Nc2ccc(Cl)cc2)c1	87*	+	i
Cc1[nH]c2ccccc2c1C(=O)NS(=O)(=O)Nc1ccc(F)cc1	0	+	151
O=C(CSc1nc(=O)n(CCCN2CCOCC2)c2c1CCCC2)Nc1cccc(Cl)c1	0	i	97
O=C(c1ccco1)N1CCN(c2ncnc3scc(-c4cccs4)c23)CC1	.	+	98
CN1CCCN(S(=O)(=O)c2cccc(C(F)(F)F)c2)c2nc3ccccc3nc21	1	+	102
COc1ccc(Cn2nnnc2CN2CCc3ccccc3C2)cc1	.	i	88
Cc1cnc(C(=O)OCC(=O)C23CC4CC(CC(C4)C2)C3)cn1	0	+	100
CC(=O)Nc1ccc2nc(C3CC3)n(Cc3ccc(Cl)cc3)c(=O)c2c1	0	i	92
C[C@H]1CN([C@@H](C)CO)S(=O)(=O)c2ccc(C#CC3CC3)cc2O[C@H]1CN(C)Cc1ccc(F)cc1	-1	.	.
Cc1cc(N2CCOCC2)nc2ccc(NC(=O)CCC(=O)N3CCC(C)CC3)cc12	.	i	97
